Reference: ChEMBL document CHEMBL3272089, “Synthesis and antitumor activity of dihydro-5-azacytidine, a hydrolytically stable analogue of 5-azacytidine” (J Med Chem, 1977)
Activity calls are given as the source filed them. The calls are words filed in the database; no cut-off is given here.

Tests used:
L1210 [1] = assay: Antitumor activity against mouse L1210 cells allografted in ip dosed mouse assessed as increase in life span at MNTD administered qd on day 1, 5 and 9 post tumor implantation relative to control; assay type: functional
How it was run: (§1)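 L1210 implanted ip in mice. Compound given ip in 0.9% saline on the listed schedule across a dose-response range. % ILS reported at the highest nontoxic dose, or at the dose giving maximal ILS for active compounds. Test minus control body-weight change on day 5 at the highest nontoxic dose.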

L1210 [2] = assay: Antitumor activity against mouse L1210 cells allografted in ip dosed mouse assessed as change in body weight at MNTD administered qd on day 1, 5 and 9 post tumor implantation measured on day 5 relative to control; assay type: functional
How it was run: (§2)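 Doses were given ip in 0.9% saline after ip L1210 implantation, as a dose–response series. The reading is the difference in average body weight change (g) between test (T) and control (C) groups, measured on day 5 at the highest nontoxic dose tested.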

L1210 [3] = assay: Cytotoxicity against mouse L1210 cells assessed as cessation of growth; assay type: functional, cell-based
L1210 [4] = assay: Cytotoxicity against mouse L1210 cells assessed as cessation of growth in presence of cytidine; assay type: functional, cell-based
L1210 [5] = assay: Cytotoxicity against mouse L1210 cells assessed as cessation of growth in presence of uridine; assay type: functional, cell-based
L1210 [6] = assay: Antitumor activity against mouse L1210 cells allografted in ip dosed mouse assessed as increase in life span at MNTD administered qd from day 1 to day 9 post tumor implantation relative to control; assay type: functional; how it was run: as §1
L1210 [7] = assay: Antitumor activity against mouse L1210 cells allografted in ip dosed mouse assessed as change in body weight at MNTD administered qd from day 1 to day 9 post tumor implantation measured on day 5 relative to control; assay type: functional; how it was run: as §2

SMILES | ILS (L1210 [1]) [%] | Activity (L1210 [2]) [g] | further results
NC(N)=NC(=O)N[C@@H]1O[C@H](CO)[C@@H](O)[C@H]1O | 0 | -2.2 | –
NC1=NC(=O)N([C@@H]2O[C@H](CO)[C@H]3O[B-]4(O[C@H]32)O[C@@H]2[C@H](O4)[C@@H](CO)O[C@H]2N2CNC(N)=NC2=O)CN1.[Na+] (stereo partly specified) | 80 | -1.5 | –
NC1=NC(=O)N([C@@H]2O[C@H](CO)[C@@H](O)[C@H]2O)CN1 [listing 1 of 2 here] | – | – | Activity (L1210 [3]): Active; Activity (L1210 [4]): inactive; Activity (L1210 [5]): inactive
Cl.NC1=NC(=O)NCN1 | 0 | 1 | –
NC1=NC(=O)N([C@@H]2O[C@H](CO)[C@@H](O)[C@H]2O)CN1 [listing 2 of 2 here] | – | – | ILS (L1210 [6]): 86%; Activity (L1210 [7]): -3.2 g
